Experiments:
NCI-H460 = assay: Cytotoxicity against human NCI-H460 cells after 72 hrs by MTT assay; format: functional, cell-based; settings: NCI-H460, 72 h
Method in brief: (§1)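 Cells were kept in RPMI-1640 or DMEM with 10% heat-inactivated FBS, penicillin–streptomycin, 2 mM glutamine and 10 mM HEPES at 37 °C, 5% CO2. They were trypsinized, seeded at 3 × 10³ per well and allowed 24 h before exposure to a range of concentrations for 72 h. MTT (5 mg/mL stock) was added for 4 h, absorbance read at 570 nm, and IC50 calculated.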

MDA-MB-231 = assay: Cytotoxicity against human MDA-MB-231 cells after 72 hrs by MTT assay; format: functional, cell-based; settings: MDA-MB-231, 72 h; method in brief: as §1
OS-RC-2 = assay: Cytotoxicity against human OS-RC2 cells after 72 hrs by MTT assay; format: functional, cell-based; settings: OS-RC-2, 72 h; method in brief: as §1
SGC-7901 = assay: Cytotoxicity against human SGC7901 cells after 72 hrs by MTT assay; format: functional, cell-based; settings: SGC-7901, 72 h; method in brief: as §1
LoVo = assay: Cytotoxicity against human LoVo cells after 72 hrs by MTT assay; format: functional, cell-based; method in brief: as §1
Bel-7402 = assay: Cytotoxicity against human Bel7402 cells after 72 hrs by MTT assay; format: functional, cell-based; settings: Bel-7402, 72 h; method in brief: as §1
A549 = assay: Cytotoxicity against human A549 cells after 72 hrs by MTT assay; format: functional, cell-based; settings: A549, 72 h; method in brief: as §1
HepG2 = assay: Cytotoxicity against human HepG2 cells after 72 hrs by MTT assay; format: functional, cell-based; settings: HepG2, 72 h; method in brief: as §1
HT-29 = assay: Cytotoxicity against human HT-29 cells after 72 hrs by MTT assay; format: functional, cell-based; settings: HT-29, 72 h; method in brief: as §1
Mus musculus [1] = assay: Acute toxicity against mouse at 2000 mg/kg, po administered as single dose; format: organism-based; design: dose 2000 mg/kg, route oral; settings: in vivo
Method in brief: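 Mice received one oral dose, and the read-out was any sign of toxicity. The highest dose given without signs was recorded as the tolerated single oral dose.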

Mus musculus [2] = assay: Toxicity against mouse at 1460 mg/kg, po administered as single dose; format: organism-based; design: dose 1460 mg/kg, route oral; settings: in vivo
Method in brief: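 Acute toxicity was tested in mice by a single oral dose, with doses up to 2000 mg/kg. Animals were watched for any sign of toxicity.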

Compound | IC50 (NCI-H460) [µM] | IC50 (MDA-MB-231) [µM] | IC50 (OS-RC-2) [µM] | IC50 (SGC-7901) [µM] | IC50 (LoVo) [µM] | IC50 (Bel-7402) [µM] | IC50 (A549) [µM] | IC50 (HepG2) [µM] | IC50 (HT-29) [µM] | Activity (Mus musculus [1]) | Activity (Mus musculus [2])
O=C(Nc1ccc(-n2ncc3c(C(F)(F)F)cccc32)cc1)Nc1ccc(Cl)c(C(F)(F)F)c1 | 1.6 | 2 | > 32 | > 32 | 3 | 16 | 3 | 8 | 2.9 | Non-toxic | –
O=C(Nc1ccc(-n2ncc3c(Cl)cccc32)cc1)Nc1ccc(Cl)c(C(F)(F)F)c1 | 1.3 | 1.6 | 3.1 | 4.6 | 3.6 | 2 | 3.1 | 1.9 | 4.6 | Non-toxic | –
O=C(Nc1ccc(-n2ncc3c(Br)cccc32)cc1)Nc1ccc(Cl)c(C(F)(F)F)c1 | 1.3 | 7.7 | 9.9 | 16.6 | 1.7 | 1.3 | 2.3 | 2.5 | 4 | – | –
O=C(Nc1ccc(-n2ncc3c(F)cccc32)cc1)Nc1ccc(Cl)c(C(F)(F)F)c1 | 3.4 | 3.1 | 32 | 32 | 9.8 | 16 | 3.8 | 29.5 | 8.2 | – | –
Cc1cccc2c1cnn2-c1ccc(NC(=O)Nc2ccc(Cl)c(C(F)(F)F)c2)cc1 | 2.5 | 2.3 | 32 | 14.2 | 3.9 | 6.7 | 5.5 | 4 | 32 | – | –
O=C(Nc1ccc(-n2ncc3ccccc32)cc1)Nc1ccc(Cl)c(C(F)(F)F)c1 | 5.5 | 5 | 32 | > 32 | 8.7 | 10.6 | 9.9 | 8 | 18.2 | – | –
CNc1cccc2c1cnn2-c1ccc(NC(=O)Nc2ccc(Cl)c(C(F)(F)F)c2)cc1 | 2.6 | 3.6 | 10.6 | 6.9 | 6.3 | 5 | 4.9 | 3 | 5.9 | – | –
COc1cccc2c1cnn2-c1ccc(NC(=O)Nc2ccc(Cl)c(C(F)(F)F)c2)cc1 | 2.2 | 1.2 | 28.8 | 29.8 | > 32 | 2.9 | 3.7 | 4 | > 32 | – | –
O=C(Nc1ccc(-n2ncc3c(C(F)(F)F)cccc32)cc1)Nc1ccc(C(F)(F)F)cc1 | 0.8 | 2 | 4 | 4 | 2.2 | 1 | 0.8 | 1 | 3.3 | Non-toxic | –
O=C(Nc1ccc(-n2ncc3c(Cl)cccc32)cc1)Nc1ccc(C(F)(F)F)cc1 | 6.8 | 2.7 | 4.6 | 6 | 5.1 | 8 | 6 | 6.7 | 1 | – | –
O=C(Nc1ccc(-n2ncc3cnccc32)cc1)Nc1ccc(Cl)c(C(F)(F)F)c1 | 1.4 | 16 | > 32 | 22.6 | 8 | 2.7 | 3.4 | 4 | 10.5 | – | –
O=C(Nc1ccc(-n2ncc3ccncc32)cc1)Nc1ccc(Cl)c(C(F)(F)F)c1 | 4.8 | > 32 | > 32 | > 32 | 7.1 | 4 | 10.6 | 16 | 29.5 | – | –
O=C(Nc1ccc(-n2ncc3cccnc32)cc1)Nc1ccc(Cl)c(C(F)(F)F)c1 | 16.6 | > 32 | > 32 | > 32 | 32 | 20.9 | > 32 | > 32 | > 32 | – | –
CNC(=O)c1cc(Oc2ccc(NC(=O)Nc3ccc(Cl)c(C(F)(F)F)c3)cc2)ccn1 [SORAFENIB] | 3.9 | 2 | 16 | 6.9 | 3.3 | 5.8 | 4 | 4 | 4 | – | Non-toxic
